What is called IC50 is the concentration that gives 50% inhibition.

The text below walks through data of ChEMBL document CHEMBL4765409, “Synthesis and biological evaluation of geniposide derivatives as potent and selective PTPlB inhibitors” (Eur J Med Chem, 2020).

The target of assay [1] is T1, Tyrosine-protein phosphatase non-receptor type 1 (Homo sapiens, UniProt P18031).
T1 sequence (P18031 whole entry): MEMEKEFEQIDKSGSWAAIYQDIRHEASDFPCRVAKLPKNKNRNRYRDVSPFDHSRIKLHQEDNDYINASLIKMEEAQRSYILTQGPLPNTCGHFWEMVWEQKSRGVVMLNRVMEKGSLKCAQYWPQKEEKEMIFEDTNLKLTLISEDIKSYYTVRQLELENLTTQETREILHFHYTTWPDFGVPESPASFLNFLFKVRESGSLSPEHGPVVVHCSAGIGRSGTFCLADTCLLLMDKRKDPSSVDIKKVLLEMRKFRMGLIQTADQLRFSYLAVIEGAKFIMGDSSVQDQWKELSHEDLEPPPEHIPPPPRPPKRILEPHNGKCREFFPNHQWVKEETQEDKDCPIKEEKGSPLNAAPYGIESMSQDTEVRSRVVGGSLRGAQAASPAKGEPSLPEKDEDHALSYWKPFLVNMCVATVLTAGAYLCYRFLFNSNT
The assay is described as follows: Inhibition of recombinant human PTP1B using pNPP as substrate measured after 30 mins. The essentials: (§1)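 75 nM recombinant enzyme (PTP1B, TCPTP or SHP2) with 2.5 mM pNPP in 10 mM Tris, 25 mM NaCl, 1 mM EDTA, pH 7.1; compounds added from DMSO. Reaction run 30 min at room temperature, stopped with 2.0 N NaOH, pNP read at 405 nm. Sodium vanadate as positive control. IC50 from enzyme progress curves; means of triplicates, repeated twice.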

For assay [2], the target named is T1, Tyrosine-protein phosphatase non-receptor type 1. As to the kind of experiment: Inhibition of recombinant human PTP1B (1 to 322 residues) expressed in Escherichia coli using IR5 (1142 to 1153, pY1146) as substrate by malachite green dye based colorimetric assay.
Assay [3] concerns the target T2, Tyrosine-protein phosphatase non-receptor type 11 (Homo sapiens, UniProt Q06124).
T2 sequence (Q06124 whole entry): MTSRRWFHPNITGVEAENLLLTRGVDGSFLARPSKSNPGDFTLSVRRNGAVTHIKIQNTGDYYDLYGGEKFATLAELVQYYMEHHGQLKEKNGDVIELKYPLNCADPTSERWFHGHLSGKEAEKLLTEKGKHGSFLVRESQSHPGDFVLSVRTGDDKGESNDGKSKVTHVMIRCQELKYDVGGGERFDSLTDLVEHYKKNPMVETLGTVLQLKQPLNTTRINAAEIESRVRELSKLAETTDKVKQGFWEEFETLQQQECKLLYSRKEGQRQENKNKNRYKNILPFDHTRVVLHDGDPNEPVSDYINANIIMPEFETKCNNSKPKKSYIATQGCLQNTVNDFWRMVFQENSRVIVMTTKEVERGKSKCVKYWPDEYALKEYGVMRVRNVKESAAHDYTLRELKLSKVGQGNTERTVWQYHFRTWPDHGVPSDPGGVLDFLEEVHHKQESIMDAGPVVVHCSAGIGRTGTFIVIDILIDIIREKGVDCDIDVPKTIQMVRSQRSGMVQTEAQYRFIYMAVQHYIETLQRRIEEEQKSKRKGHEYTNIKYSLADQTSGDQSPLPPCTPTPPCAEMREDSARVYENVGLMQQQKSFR
As to the kind of experiment: Inhibition of recombinant SHP2 (unknown origin) using pNPP as substrate measured after 30 mins. In outline:
as §1

The target of assay [4] is T3, Tyrosine-protein phosphatase non-receptor type 2 (Homo sapiens, UniProt P17706).
T3 sequence (P17706 whole entry): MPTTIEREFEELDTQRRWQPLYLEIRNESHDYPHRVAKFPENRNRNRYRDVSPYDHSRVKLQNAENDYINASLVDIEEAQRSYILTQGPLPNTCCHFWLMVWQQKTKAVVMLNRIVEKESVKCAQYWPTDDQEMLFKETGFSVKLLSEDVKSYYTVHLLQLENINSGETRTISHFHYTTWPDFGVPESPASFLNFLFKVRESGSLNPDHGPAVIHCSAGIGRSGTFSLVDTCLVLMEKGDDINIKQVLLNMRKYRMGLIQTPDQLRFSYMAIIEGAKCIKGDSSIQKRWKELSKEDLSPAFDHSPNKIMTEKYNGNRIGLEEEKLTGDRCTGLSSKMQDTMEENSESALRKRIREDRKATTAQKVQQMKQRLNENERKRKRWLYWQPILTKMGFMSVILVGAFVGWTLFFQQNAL
As to the kind of experiment: Inhibition of recombinant human TCPTP using pNPP as substrate measured after 30 mins. In outline:
as §1

On to `O=C1C[C@@H](O[C@@H]2O[C@H](CO)[C@@H](O)[C@H](O)[C@H]2O)CO1`, for which the IC50 in assay [1] was 5.8 µM; in assay [2], 5.14 µM; in assay [3], greater than 50 µM; in assay [4], greater than 50 µM.
